The values that follow come from ChEMBL document CHEMBL1132244, “Benzodiazepine receptor ligands. 4. Synthesis and pharmacological evaluation of 3-heteroaryl-8-chloropyrazolo[5,1-c][1,2,4] benzotriazine 5-oxides” (J Med Chem, 1999).

By inhibition is commonly meant the change of the read-out against control, counted positive when it falls. Higher therefore signals a response far below the control. A word on the Ki: it is a dissociation constant, usually derived from enzyme kinetics or from competition with a known ligand. A low value points to higher affinity.

For data set [1], the system named is Mus musculus. Kind of data set: Muscle relaxant effect measured by rotarod test at 30 mg/kg dose 13d and 100 mg/kg Flumazenil. The format is functional. (In general: Falling from the rotarod earlier than controls is read as motor impairment.)
Data set [2] concerns Mus musculus. Kind of data set: Anticonvulsant activity against PTZ induced attacks at 30 mg/kg dose 13d and 100 mg/kg Flumazenil. The format is functional. Summed up:
(§1)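 Male Swiss-Webster mice (22–26 g) received drug in 1% CMC (10 mL/kg) 30 min before the test, or flumazenil 40 min before. Pentylenetetrazole was then given at 75 mg/kg sc, and generalized tonic-clonic seizures were scored over the following 30 min. The incidence of non-convulsing mice was analysed by χ² test.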

The species named for data set [3] is Mus musculus. Nature of the data set: Antianxiety activity was measured based on light/dark box thus calculated no of crosses of mice. The format is functional.
For data set [4], the species on record is Mus musculus. Kind of data set: Muscle relaxant effect measured by rotarod test. The format is functional.
The species entered for data set [5] is Mus musculus. Kind of data set: Antianxiety activity was measured based on light/dark box thus calculated % time in light of mice. The format is functional.
The species entered for data set [6] is Mus musculus. Kind of data set: Anticonvulsant activity against PTZ induced atacks. The format is functional. Put shortly:
as §1

The target of data set [7] is T1, GABA-A receptor; anion channel (Bos taurus) (UniProt P10063+P08220+P20237+P08219+P10064+P22300). Nature of the data set: Percentage inhibition of [3H]Ro-151788 binding to GABA-A benzodiazepine receptor in bovine brain membrane at 10 uM. The format is cell membranes. Summed up:
(§2)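 Washed bovine cerebral cortex membranes, with endogenous GABA removed by Triton X-100/37 °C washes, incubated with ~0.2 nM [3H]Ro15-1788 (Kd 0.60 nM) in 50 mM Tris-citrate pH 7.4 for 90 min at 0 °C, then filtered. Nonspecific binding defined with 10 μM diazepam. Screening at 10 μM; Ki from IC50 by Cheng–Prusoff; five determinations, mean ± SEM.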

The target in data set [8] is T1, GABA-A receptor; anion channel (Bos taurus). Kind of data set: The GABA ratio (GR) = IC50 compound + 10 uM GABA, performed in five independent experiments was calculated for the compound. The format is protein-complex assay. Put shortly:
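[3H]Ro15-1788 displacement from GABA-depleted bovine cortex membranes (0.2 nM ligand, 90 min, 0 °C, Tris-citrate pH 7.4). IC50 measured without and with 10 μM GABA and the ratio taken; five independent experiments.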

Data set [9] concerns the target GABA-A receptor; anion channel. Nature of the data set: Displacement of [3H]Ro-151788 from GABA-A benzodiazepine receptor of bovine brain membranes. The format is cell membranes, Bos taurus. Summed up:
as §2

Data set [10] concerns Mus musculus. Kind of data set: Muscle relaxant effect measured by rotarod test at 300 mg/Kg dose in mice. The format is functional. Put shortly:
(§3)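 Motor coordination on the rota rod in male Swiss-Webster mice (22–26 g) after oral dosing in 1% CMC (10 mL/kg), tested 30 min post-dose. Student's t-test.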

In data set [11] the test system is Mus musculus. Nature of the data set: (§4) Anticonvulsant activity against MES-induced hindlimb extension at 100 mg/kg dose. The format is functional.
Data set [12] deals with Mus musculus. Kind of data set: (§5) Anticonvulsant activity against MES-induced hindlimb extension at 30 mg/kg dose. The format is functional.
In data set [13] the test system is Mus musculus. Kind of data set: Muscle relaxant effect measured by rotarod test at 100 mg/Kg dose in mice. The format is functional. Put shortly: as §3
Data set [14] deals with Mus musculus. Kind of data set: Anticonvulsant activity against PTZ induced atacks at 100 mg/kg dose. The format is functional.
The subject of data set [15] is Mus musculus. Nature of the data set: Antianxiety activity was measured based on light/dark box thus calculated % time in light of mice at 30 mg/kg dose. The format is functional. Put shortly: (§6)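 Male Swiss-Webster mice, 22–26 g, dosed orally with drug or 1% CMC vehicle (10 mL/kg), placed 30 min later in the centre of the lit side of a two-compartment light/dark box (60-W bulb 400 mm above the white floor). Time in the lit side and number of crossings counted over 5 min. Student's t-test.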

Data set [16] relates to Mus musculus. Kind of data set: Antianxiety activity was measured based on light/dark box thus calculated no of crosses of mice at 100 mg/kg dose. The format is functional. Summed up: as §6
For data set [17], the system named is Mus musculus. Nature of the data set: Anticonvulsant activity against PTZ induced atacks at 30 mg/kg dose. The format is functional.
Data set [18] concerns Mus musculus. Described as §4. The format is organism-based. Further details: dose 100 mg/kg. As to conditions: in vivo. Put shortly: (§7)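 Male Swiss-Webster mice (22–26 g) received drug in 1% CMC (10 mL/kg) 30 min before maximal electroshock through transcorneal electrodes (40 mA, 50 Hz, 0.2 s). The end point was tonic hindlimb extension, and lethality was also noted. The incidence of non-convulsing mice was analysed by χ² test.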

Data set [19] relates to Mus musculus. Nature of the data set: Antianxiety activity was measured based on light/dark box thus calculated no of crosses of mice at 30 mg/kg dose. The format is functional. Put shortly:
as §6

Data set [20] relates to Mus musculus. Nature of the data set: Antianxiety activity was measured based on light/dark box thus calculated % time in light of mice at 100 mg/kg dose. The format is functional. Summed up: as §6
Data set [21] concerns Mus musculus. The description is as §5. The format is ADME, organism-based. Details: dose 30 mg/kg. As to conditions: in vivo. Summed up:
as §7

Data set [22] deals with T1, GABA-A receptor; anion channel (Bos taurus). Kind of data set: Percentage inhibition of [3H]Ro-151788 binding to GABA-A central benzodiazepine receptor in bovine brain membrane at 10 uM. The format is cell membranes. Put shortly: as §2

In the data set with Mus musculus [1], `CCOC(=O)c1ncn2c1CN(C)C(=O)c1cc(F)ccc1-2.[O-][n+]1nc2c(-c3ccsc3)cnn2c2cc(Cl)ccc21` had a No. of falls of 0.64. The Attacks in the data set with Mus musculus [2] worked out at 36.4%.

For the compound `CCOC(=O)c1ncn2c1CN(C)C(=O)c1cc(F)ccc1-2` [FLUMAZENIL], the No. of crosses in the data set listed under Mus musculus [3] is 15.2. In the data set filed under Mus musculus [4], this compound showed a No. of falls of 0.4. In addition, the Time in flight in the data set filed under Mus musculus [5] is listed as 114.8%. Further, in the data set filed under Mus musculus [6], the Attacks came to 0%.

Consider `[O-][n+]1nc2c(-c3nc[nH]n3)cnn2c2cc(Cl)ccc21`, for which the inhibition in data set [7] is 44.4%.

In [7], `CC(C)(C)OC(=O)Nc1cnn2c1n[n+]([O-])c1ccc(Cl)cc12` yielded an inhibition of 0%.

`[O-][n+]1nc2c(-n3cccc3)cnn2c2cc(Cl)ccc21` showed an inhibition in data set [7] of 87.5%. Besides, the GR in data set [8] is 1.24. Further, affinity in [9] was put at a Ki of 61.5 nM.

On to `Nc1cnn2c1n[n+]([O-])c1ccc(Cl)cc12`, for which the inhibition in data set [7] is 33.9%.

As for `[O-][n+]1nc2c(-c3cnoc3)cnn2c2cc(Cl)ccc21`, the inhibition in [7] came out at 66%.

With `CCOC(=O)c1cnn2c1n[n+]([O-])c1ccc(Cl)cc12`, in data set [7], the inhibition was 99.8%. Besides, the values for the No. of falls with Mus musculus [10] and in the data set with Mus musculus [13] were 0.33 and 0.5, respectively. The Extension in the data set on Mus musculus [11] and in the data set on Mus musculus [12] was 0% throughout. Also, the Atttacks in the data set on Mus musculus [14] was 28.1%; in the data set on Mus musculus [17], 15%. Also, the Time in flight in the data set on Mus musculus [15] is 106.2%; with Mus musculus [20], 124.6%. Moreover, the No. of crosses in the data set on Mus musculus [16] is 15.2; in the data set with Mus musculus [19] it was 19.1. The results for the Lethality in the data set on Mus musculus [18] and with Mus musculus [21] were 0% and 22.2%, respectively. In addition, the GR in data set [8] is 1.91. Also, affinity in data set [9] was put at a Ki of 35 nM.

For `CN1C(=O)CN=C(c2ccccc2)c2cc(Cl)ccc21`, the GR in [8] was 1.5.

Regarding `Cn1cnc(-c2cnn3c2n[n+]([O-])c2ccc(Cl)cc23)n1`, the inhibition in [7] was determined as 0%.

For `Clc1ccc2nnc3c(-c4cccs4)cnn3c2c1`, the inhibition in data set [22] stood at 66%.
